Results as given in ChEMBL document CHEMBL4725359, “Development of Potent PfCLK3 Inhibitors Based on TCMDC-135051 as a New Class of Antimalarials” (J Med Chem, 2020).
Calls of active or inactive are those of the source. No cut-off for these calls is given here.

Assays:
[1] = Inhibition of recombinant full-length Plasmodium falciparum 3D7 CLK3 using ULight-labelled CFFKNIVTPRTPPPSQGK as substrate measured after 1 hr by TR-FRET assay
Procedure, shortened: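 Peptide substrate plus cold ATP with serially diluted inhibitor, 37 °C for 1 h. Stopped with 30 mM EDTA and Eu-anti-phospho antibody (3 nM), 1 h RT, read 665 nm emission. Normalised to no-kinase/no-inhibitor wells; three independent experiments in triplicate, mean ± SEM.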

Plasmodium falciparum [2] = assay: Antimalarial activity against chloroquine-sensitive synchronized ring stage of Plasmodium falciparum 3D7 incubated for 48 to 52 hrs by SYBR green 1 dye based assay; assay type: functional, organism-based
[3] = Distribution coefficient, log D of the compound at pH 7.4 by HPLC method; assay type: physicochemical; details: octanol/water
Plasmodium falciparum [4] = assay: Antimalarial activity against Plasmodium falciparum isolate GB0006 assessed as reduction in parasitemia at 1 to 10 times EC50 supplemented with fresh medium containing compounds every 24 hrs for 72 hrs relative to control; assay type: functional
Procedure, shortened: (§1)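 Parasite reduction ratio setup: cryopreserved clinical isolates thawed and cultured at least one cycle (~48 h ± 2); new rings 0–3 h post-invasion taken as t = 0. […] 24 h arm: drug removed by two washes; 48 and 72 h arms: fresh drug every 24 h.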

Plasmodium falciparum [5] = assay: Antimalarial activity against Plasmodium falciparum isolate GB0004 assessed as reduction in parasitemia at 1 to 10 times EC50 supplemented with fresh medium containing compounds every 24 hrs for 72 hrs relative to control; assay type: functional; procedure, shortened: as §1
Plasmodium falciparum [6] = assay: Antimalarial activity against Plasmodium falciparum isolate GB0021 assessed as reduction in parasitemia at 1 to 10 times EC50 supplemented with fresh medium containing compounds every 24 hrs for 72 hrs relative to control; assay type: functional; procedure, shortened: as §1
Plasmodium falciparum [7] = assay: Antimalarial activity against Plasmodium falciparum isolate GB0048 assessed as reduction in parasitemia at 1 to 10 times EC50 supplemented with fresh medium containing compounds every 24 hrs for 72 hrs relative to control; assay type: functional; procedure, shortened: as §1
Plasmodium falciparum [8] = assay: Antimalarial activity against Plasmodium falciparum isolate GB0071 assessed as reduction in parasitemia at 1 to 10 times EC50 supplemented with fresh medium containing compounds every 24 hrs for 72 hrs relative to control; assay type: functional; procedure, shortened: as §1
Plasmodium falciparum [9] = assay: Antimalarial activity against Plasmodium falciparum isolate GB0087 assessed as reduction in parasitemia at 1 to 10 times EC50 supplemented with fresh medium containing compounds every 24 hrs for 72 hrs relative to control; assay type: functional; procedure, shortened: as §1
Plasmodium falciparum [10] = assay: Antimalarial activity against Plasmodium falciparum isolate GB0020 assessed as reduction in parasitemia at 1 to 10 times EC50 supplemented with fresh medium containing compounds every 24 hrs for 72 hrs relative to control; assay type: functional, organism-based; procedure, shortened: as §1
Plasmodium falciparum [11] = assay: Antimalarial activity against Plasmodium falciparum isolate GB002 assessed as reduction in parasitemia at 1 to 10 times EC50 supplemented with fresh medium containing compounds every 24 hrs for 72 hrs relative to control; assay type: functional, organism-based; procedure, shortened: as §1
Plasmodium falciparum [12] = assay: Antimalarial activity against Plasmodium falciparum isolate GB0026 assessed as reduction in parasitemia at 1 to 10 times EC50 supplemented with fresh medium containing compounds every 24 hrs for 72 hrs relative to control; assay type: functional, organism-based; procedure, shortened: as §1
Plasmodium falciparum [13] = assay: Antimalarial activity against Plasmodium falciparum isolate GB0020 assessed as reduction in parasitemia at 1 to 10 times EC50 measured after 24 hrs relative to control; assay type: functional; set-up: scale not given: the % may be the effect or the level left; procedure, shortened: as §1
Plasmodium falciparum [14] = assay: Antimalarial activity against Plasmodium falciparum isolate GB002 assessed as reduction in parasitemia at 1 to 10 times EC50 measured after 24 hrs relative to control; assay type: functional; set-up: scale not given: the % may be the effect or the level left; procedure, shortened: as §1
Plasmodium falciparum [15] = assay: Antimalarial activity against Plasmodium falciparum isolate GB0026 assessed as reduction in parasitemia at 1 to 10 times EC50 measured after 24 hrs relative to control; assay type: functional; set-up: scale not given: the % may be the effect or the level left; procedure, shortened: as §1
Plasmodium falciparum [16] = assay: Antimalarial activity against Plasmodium falciparum isolate GB0020 assessed as reduction in parasitemia at 10 times EC50 measured after 72 hrs; assay type: functional, organism-based; procedure, shortened: as §1
Plasmodium falciparum [17] = assay: Antimalarial activity against Plasmodium falciparum isolate GB002 assessed as reduction in parasitemia at 10 times EC50 measured after 72 hrs; assay type: functional, organism-based; procedure, shortened: as §1
Plasmodium falciparum [18] = assay: Antimalarial activity against Plasmodium falciparum isolate GB0026 assessed as reduction in parasitemia at 10 times EC50 measured after 72 hrs; assay type: functional, organism-based; procedure, shortened: as §1

Question: Which IC50 [1] does the source give for `COc1ccc(CN2CCOCC2)cc1-c1cc2c(-c3ccc(C(=O)O)c(C(C)C)c3)ccnc2[nH]1` here?
Answer: 9 nM

Question: What about the pIC50 [1] of the same compound?
Answer: 8

Question: With `CCN(CC)Cc1cccc(-c2cc3c(-c4ccc(C(=O)O)c(C(C)C)c4)ccnc3[nH]2)c1` as the compound, how does the IC50 [1] read?
Answer: 25 nM

Question: And the pIC50 [1]?
Answer: 7.6

Question: And the EC50 (Plasmodium falciparum [2]; read-out: EC50)?
Answer: 309 nM

Question: What about the logD [3] of the same compound?
Answer: 0.8

Question: What does the source list for `COc1ccc(CN2CCCC2)cc1-c1cc2c(-c3ccc(C(=O)O)c(C(C)C)c3)ccnc2[nH]1`?
Answer: IC50 [1]: 38 nM; pIC50 [1]: 7.4; EC50 (Plasmodium falciparum [2]; read-out: EC50): 382 nM; logD [3]: 2.43

Question: For `CCOC(=O)c1ccc(-c2ccnc3[nH]c(-c4cc(CN(CC)CC)ccc4OC)cc23)cc1C(C)C`, which IC50 [1] is on record?
Answer: 390 nM

Question: And the pIC50 [1]?
Answer: 6.4

Question: And the logD [3]?
Answer: 2.45

Question: What does the source list for `CCN(CC)Cc1ccc(OC)c(-c2cc3c(-c4ccc(C(=O)O)c(C)c4)ccnc3[nH]2)c1`?
Answer: IC50 [1]: 24 nM; pIC50 [1]: 7.6; EC50 (Plasmodium falciparum [2]; read-out: EC50): 1180 nM; EC50 (Plasmodium falciparum [2]; read-out: pEC50 (converted)): 2510 nM; logD [3]: 0.66

Question: Which IC50 [1] does the source give for `CCN(CC)Cc1ccc(OC)c(-c2cc3c(-c4ccc(C(=O)O)c(C(C)C)c4)ccnc3[nH]2)c1` here?
Answer: 40 nM

Question: What about the pIC50 [1] of the same compound?
Answer: 7.4

Question: And the logD [3]?
Answer: 0.93

Question: And the Activity (Plasmodium falciparum [4])?
Answer: Active

Question: And the Activity (Plasmodium falciparum [5])?
Answer: Active

Question: And the Activity (Plasmodium falciparum [6])?
Answer: Active

Question: What about the Activity (Plasmodium falciparum [7]) of the same compound?
Answer: Active

Question: What about the Activity (Plasmodium falciparum [8]) of the same compound?
Answer: Active

Question: What about the Activity (Plasmodium falciparum [9]) of the same compound?
Answer: Active

Question: And the Activity (Plasmodium falciparum [10])?
Answer: Active

Question: What about the Activity (Plasmodium falciparum [11]) of the same compound?
Answer: Active

Question: What about the Activity (Plasmodium falciparum [12]) of the same compound?
Answer: Active

Question: For `CCN(CC)Cc1ccc(OC)c(-c2cc3c(-c4ccc(C(C)C)c(C(=O)O)c4)ccnc3[nH]2)c1`, which IC50 [1] is on record?
Answer: 1380 nM

Question: What about the pIC50 [1] of the same compound?
Answer: 4.9

Question: Which IC50 [1] does the source give for `CCN(CC)Cc1ccc(O)c(-c2cc3c(-c4ccc(C(=O)O)c(C(C)C)c4)ccnc3[nH]2)c1` here?
Answer: 22 nM

Question: What about the pIC50 [1] of the same compound?
Answer: 7.7

Question: What about the EC50 (Plasmodium falciparum [2]; read-out: EC50) of the same compound?
Answer: 3530 nM

Question: What about the logD [3] of the same compound?
Answer: 0.59

Question: Which results are given for `CCN(CC)Cc1ccc(OC)c(-c2cc3c(-c4cccc(C(C)C)c4)ccnc3[nH]2)c1`?
Answer: IC50 [1]: 1300 nM; pIC50 [1]: 6; logD [3]: 4.45

Question: Which IC50 [1] does the source give for `COc1ccc(CN)cc1-c1cc2c(-c3ccc(C(=O)O)c(C(C)C)c3)ccnc2[nH]1` here?
Answer: 76 nM

Question: And the pIC50 [1]?
Answer: 7.1

Question: And the EC50 (Plasmodium falciparum [2]; read-out: EC50)?
Answer: 2800 nM

Question: And the EC50 (Plasmodium falciparum [2]; read-out: pEC50 (converted))?
Answer: 2510 nM

Question: And the logD [3]?
Answer: 0.61

Question: For `COc1ccc(CN(C)C)cc1-c1cc2c(-c3ccc(C(=O)O)c(C(C)C)c3)ccnc2[nH]1`, which IC50 [1] is on record?
Answer: 29 nM

Question: What about the pIC50 [1] of the same compound?
Answer: 7.5

Question: And the EC50 (Plasmodium falciparum [2]; read-out: EC50)?
Answer: 457 nM

Question: And the logD [3]?
Answer: 0.85

Question: What does the source list for `CCN(CC)Cc1ccc(OC)c(-c2cc3c(-c4ccc(C(=O)O)cc4)ccnc3[nH]2)c1`?
Answer: IC50 [1]: 34 nM; pIC50 [1]: 7.5; EC50 (Plasmodium falciparum [2]; read-out: EC50): 3270 nM; logD [3]: 0.65

Question: Which EC50 (Plasmodium falciparum [2]; read-out: EC50) does the source give for `CCc1nc(N)nc(N)c1-c1ccc(Cl)cc1` [PYRIMETHAMINE] here?
Answer: 18 nM

Question: What about the Activity (Plasmodium falciparum [4]) of the same compound?
Answer: >=70%

Question: And the Activity (Plasmodium falciparum [6])?
Answer: >=70%

Question: What about the Activity (Plasmodium falciparum [7]) of the same compound?
Answer: >=70%

Question: What about the Activity (Plasmodium falciparum [8]) of the same compound?
Answer: >=70%

Question: What about the Activity (Plasmodium falciparum [9]) of the same compound?
Answer: >=70%

Question: And the Activity (Plasmodium falciparum [13])?
Answer: 45%

Question: And the Activity (Plasmodium falciparum [14])?
Answer: 64%

Question: And the Activity (Plasmodium falciparum [15])?
Answer: 36%

Question: What about the Activity (Plasmodium falciparum [16]) of the same compound?
Answer: inactive

Question: What about the Activity (Plasmodium falciparum [17]) of the same compound?
Answer: inactive

Question: And the Activity (Plasmodium falciparum [18])?
Answer: inactive

Question: For `COc1ccccc1-c1cc2c(-c3ccc(C(=O)O)c(C(C)C)c3)ccnc2[nH]1`, which IC50 [1] is on record?
Answer: 79 nM

Question: And the pIC50 [1]?
Answer: 7.1

Question: What about the EC50 (Plasmodium falciparum [2]; read-out: EC50) of the same compound?
Answer: 1460 nM

Question: What about the EC50 (Plasmodium falciparum [2]; read-out: pEC50 (converted)) of the same compound?
Answer: 1580 nM

Question: What about the logD [3] of the same compound?
Answer: 2.45

Question: With `CCN(CC)Cc1ccc(OC)c(-c2cc3c(-c4ccc(-c5nnn[nH]5)c(C(C)C)c4)ccnc3[nH]2)c1` as the compound, how does the IC50 [1] read?
Answer: 19 nM

Question: And the pIC50 [1]?
Answer: 7.7

Question: And the logD [3]?
Answer: 0.93

Question: For `CCN(CC)Cc1cccc(-c2cc3c(-c4ccc(C(=O)O)c(C(C)C)c4)ccnc3[nH]2)c1OC`, which IC50 [1] is on record?
Answer: 17 nM

Question: What about the pIC50 [1] of the same compound?
Answer: 7.7

Question: What about the EC50 (Plasmodium falciparum [2]; read-out: EC50) of the same compound?
Answer: 3170 nM

Question: And the EC50 (Plasmodium falciparum [2]; read-out: pEC50 (converted))?
Answer: 2510 nM

Question: And the logD [3]?
Answer: 0.74
